In this test the target is Aryl hydrocarbon receptor (Homo sapiens) (UniProt P35869). The experiment in a line: AHR agonists in hepatoma reporter cells, late-stage follow-up, AHR activator project, HG2L7.5c1 HepG2 cells, luminescence (AID 602171). The conditions noted are these: HG2L7.5c1 HepG2 DRE-luciferase reporter, 24 h, at 10 µM, stronger effect = higher value. A digest of the protocol: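 Assay system: HepG2 (HG2L7.5c1) cells with DRE-driven luciferase reporter / Probe or stimulus: reporter driven by MMTV promoter plus 20 murine CYP1A1 DREs / Compound: one dose, 10 µM nominal / Times: 24 h compound exposure, 37 °C / Detection: luminescence after cell lysis / Measure: % of maximal TCDD activation / Replicates: three wells each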
Sequence of Aryl hydrocarbon receptor (Homo sapiens) (P35869 whole entry, looked up): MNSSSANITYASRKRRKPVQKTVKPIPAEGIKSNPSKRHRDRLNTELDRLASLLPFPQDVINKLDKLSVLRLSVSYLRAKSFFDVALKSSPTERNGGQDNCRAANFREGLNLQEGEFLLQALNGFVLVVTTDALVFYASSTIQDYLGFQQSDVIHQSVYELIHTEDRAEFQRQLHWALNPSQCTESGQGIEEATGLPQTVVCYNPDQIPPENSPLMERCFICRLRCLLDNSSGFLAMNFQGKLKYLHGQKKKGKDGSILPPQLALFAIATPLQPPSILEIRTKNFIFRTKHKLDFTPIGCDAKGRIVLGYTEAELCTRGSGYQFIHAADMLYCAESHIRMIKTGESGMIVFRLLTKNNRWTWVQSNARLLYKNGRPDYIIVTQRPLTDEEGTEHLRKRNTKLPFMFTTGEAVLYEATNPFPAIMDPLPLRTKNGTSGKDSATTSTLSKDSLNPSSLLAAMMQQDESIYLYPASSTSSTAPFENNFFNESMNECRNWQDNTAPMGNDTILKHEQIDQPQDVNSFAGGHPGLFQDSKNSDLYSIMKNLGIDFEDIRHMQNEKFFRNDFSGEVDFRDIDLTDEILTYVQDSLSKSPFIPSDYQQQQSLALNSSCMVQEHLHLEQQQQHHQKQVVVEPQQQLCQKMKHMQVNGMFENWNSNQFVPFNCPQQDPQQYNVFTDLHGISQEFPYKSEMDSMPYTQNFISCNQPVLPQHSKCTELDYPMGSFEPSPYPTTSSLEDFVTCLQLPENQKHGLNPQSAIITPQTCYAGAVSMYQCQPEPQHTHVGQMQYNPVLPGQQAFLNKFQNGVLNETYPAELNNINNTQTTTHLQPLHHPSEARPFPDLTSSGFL
(A reporter such as luciferase makes a cellular process visible.)

Each structure is given as a SMILES string.

Activation (% of TCDD max) data for 33 molecules are collected here from PubChem BioAssay AID602171 (The Scripps Research Institute Molecular Screening Center, 2012).

Regarding `Cc1ccc(-c2cc(-c3cccs3)[nH]n2)c(O)c1`, the activation (% of TCDD max) was 99%. For `COc1ccc(Cl)cc1C(=O)Nc1ccc(N(C)C(C)=O)cc1`, the activation (% of TCDD max) is 165%. The result for `CC(=O)c1ccc(NC(=O)c2cc(Cl)nc3ccccc23)cc1` reads 104%; that for `COc1ccccc1NC(=O)Nc1cccnc1`, 55%; that for `Cn1c(C(=O)N2CCC(C(N)=O)CC2)cc2cc(Cl)ccc21`, 48%. Regarding `O=C(Nc1ccon1)c1cnc2sccn2c1=O`, the activation (% of TCDD max) was 75%.

On to `CCOc1ccccc1NC(=O)c1ccc2nccnc2c1`, for which the activation (% of TCDD max) was 126%. The same measure for `Cc1nc(N)nc(Nc2ccc(Cl)cc2)c1Br`: 78%; for `Cc1ccc(Nc2ncccc2C(N)=O)cc1`: 166%; for `COc1cc2c(cc1NC(=O)Nc1ccc(C)cc1)oc1ccccc12`: 146%. On to `CN1CCN(CCCNC(=O)c2cc3c(-c4ccc(Cl)cc4)nn(C)c3s2)CC1`, for which the activation (% of TCDD max) was 111%. Consider `Cc1c(-c2ccn[nH]2)cc(NC(=O)c2ccc(Cl)cc2)c(=O)n1N`, for which the activation (% of TCDD max) was 86%. The same measure for `O=C(Nc1cccc(Cl)c1)c1cccnn1`: 44%; for `CCOc1ccc(-c2cc(C)n3nc(C(N)=O)cc3n2)cc1`: 41%; for `CCCC(=O)Nc1nn(C)c2nc3cc(C)ccc3cc12`: 34%. `CN(C)c1nc(N)nc(-c2nc3ccccc3s2)n1`: the activation (% of TCDD max) is 105%.

Consider `CCC(=O)Nc1cc(OC)c(NC(=O)c2ccccc2)cc1OC`, for which the activation (% of TCDD max) is 89%.

In the case of `COC(=O)c1ccccc1NC(=O)Cn1ccnc1`, the activation (% of TCDD max) is 71%.

`Cc1ccccc1-c1nc(-c2cccnc2)no1`: the activation (% of TCDD max) was 117%.

With `CCOc1ccc(NC(=O)c2cc3ccccc3cc2OC)cc1`, the activation (% of TCDD max) was 132%. The result for `Cc1csc(SCC(=O)Nc2ccc(Cl)cn2)n1` reads 82%; that for `COc1cc2ccccc2cc1C(=O)Nc1ccc(C)cc1`, 113%; that for `Cn1c(N)c(C(=O)Nc2ccccc2F)sc1=S`, 106%. The result for `O=C(CN1CCOCC1)Nc1nc2ccc([N+](=O)[O-])cc2s1` reads 85%; that for `O=C1c2ccccc2-c2nc3ccccc3nc21`, 197%; that for `COc1ccc(C(=O)Nc2cc(OC)c(NC(=O)c3ccco3)cc2OC)cc1`, 125%.

On to `Cc1nnc(N2C(=O)c3cccc4c([N+](=O)[O-])ccc(c34)C2=O)s1`, for which the activation (% of TCDD max) is 98%. On to `Cc1cc(Nc2ccc(Br)cc2)n2nc(C)nc2n1`, for which the activation (% of TCDD max) is 88%. The result for `COc1ccccc1NC(=O)c1ccc(C(=O)Nc2ccccc2OC)nc1` reads 88%; that for `CCOC(=O)Cc1cc(-c2ccc(O)cc2)nc2ccc3ccccc3c12`, 109%. The result for `COc1ccc(NC(=O)c2cccc3c(Br)cccc23)cc1` reads 128%; that for `COc1ccccc1NC(=O)c1ccc2c(c1)nnn2C`, 36%; that for `COc1ccccc1C(=O)Nc1ccc(N2CCCCC2)cc1`, 52%.
